Measurements as given in ChEMBL document CHEMBL1158465, “Novel small molecule bradykinin B2 receptor antagonists” (J Med Chem, 2009).

What was measured:
B2 bradykinin receptor [1] = target: T1, B2 bradykinin receptor (Cavia porcellus, UniProt O70526); test: Displacement of [3H]bradykinin from guinea pig B2 receptor
T1 sequence (O70526 whole entry): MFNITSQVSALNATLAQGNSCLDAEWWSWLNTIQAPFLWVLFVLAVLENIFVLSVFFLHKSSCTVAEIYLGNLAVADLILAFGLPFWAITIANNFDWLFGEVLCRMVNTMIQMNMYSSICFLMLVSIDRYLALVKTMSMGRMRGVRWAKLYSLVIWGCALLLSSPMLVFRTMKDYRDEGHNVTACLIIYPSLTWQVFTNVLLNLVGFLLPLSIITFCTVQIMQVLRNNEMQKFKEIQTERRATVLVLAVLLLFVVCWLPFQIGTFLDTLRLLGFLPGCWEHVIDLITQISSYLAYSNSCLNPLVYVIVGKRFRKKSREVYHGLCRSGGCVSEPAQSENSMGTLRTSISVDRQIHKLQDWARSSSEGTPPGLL

B2 bradykinin receptor [2] = target: T2, B2 bradykinin receptor (Homo sapiens, UniProt P30411); test: Displacement of [3H]bradykinin from human recombinant B2 receptor expressed in HEK293 cells; type: cell-based
T2 sequence (P30411 whole entry): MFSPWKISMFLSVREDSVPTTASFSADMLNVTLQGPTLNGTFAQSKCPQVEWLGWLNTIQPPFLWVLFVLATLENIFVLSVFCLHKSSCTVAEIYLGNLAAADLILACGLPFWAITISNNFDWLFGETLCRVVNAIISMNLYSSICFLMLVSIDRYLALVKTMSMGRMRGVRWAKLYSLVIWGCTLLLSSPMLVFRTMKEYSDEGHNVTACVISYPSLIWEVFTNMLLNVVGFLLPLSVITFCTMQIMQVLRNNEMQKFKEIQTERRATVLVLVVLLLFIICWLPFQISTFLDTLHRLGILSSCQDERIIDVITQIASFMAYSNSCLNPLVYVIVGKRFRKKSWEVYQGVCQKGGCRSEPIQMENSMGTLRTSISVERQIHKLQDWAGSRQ

B2 bradykinin receptor [3] = target: T2, B2 bradykinin receptor; test: Antagonist activity at B2 receptor in human HF15 cells assessed as inhibition of bradykinin-induced calcium mobilization; type: functional, cell-based
[4] = Metabolic stability in human liver microsomes at 1 uM by HPLC; type: ADME, Microsome; settings: read-out: Stability
Summary of the method: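 Test compound was incubated with liver microsomes for 30 min. Stability is expressed as the percentage of parent compound remaining at the end of incubation.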

Cytochrome P450 2C19 = Cytochrome P450 2C19 (Homo sapiens, UniProt P33261); test: Inhibition of human CYP2C19 by microtiter plate assay; type: ADME
Cytochrome P450 3A4 = Cytochrome P450 3A4 (Homo sapiens, UniProt P08684); test: Inhibition of human CYP3A4 by microtiter plate assay; type: ADME
[5] = Displacement of [3H]bradykinin from B2 receptor N107A mutant
B2 bradykinin receptor [6] = target: T2, B2 bradykinin receptor; test: Displacement of [3H]bradykinin from wild-type B2 receptor
Summary of the method: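 Specific binding of [³H]-BK to recombinant human B₂ receptor expressed in HEK293 cells. Displacement by test compound is reported as IC₅₀. Values are the numerical average of at least two experiments.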

[7] = Aqueous solubility of the compound; type: physicochemical; settings: aqueous solution
[8] = Terminal half life in Wistar rat at 1 mg/kg, iv or 1 mg/kg, po; type: ADME, organism-based; settings: in vivo, read-out: beta t1/2
[9] = Oral bioavailability in Wistar rat at 1 mg/kg; type: ADME, organism-based; settings: in vivo
[10] = Clearance in Wistar rat at 1 mg/kg, iv or 1 mg/kg, po; type: ADME, organism-based; settings: in vivo

Chain of Cytochrome P450 3A4 (P08684 whole entry): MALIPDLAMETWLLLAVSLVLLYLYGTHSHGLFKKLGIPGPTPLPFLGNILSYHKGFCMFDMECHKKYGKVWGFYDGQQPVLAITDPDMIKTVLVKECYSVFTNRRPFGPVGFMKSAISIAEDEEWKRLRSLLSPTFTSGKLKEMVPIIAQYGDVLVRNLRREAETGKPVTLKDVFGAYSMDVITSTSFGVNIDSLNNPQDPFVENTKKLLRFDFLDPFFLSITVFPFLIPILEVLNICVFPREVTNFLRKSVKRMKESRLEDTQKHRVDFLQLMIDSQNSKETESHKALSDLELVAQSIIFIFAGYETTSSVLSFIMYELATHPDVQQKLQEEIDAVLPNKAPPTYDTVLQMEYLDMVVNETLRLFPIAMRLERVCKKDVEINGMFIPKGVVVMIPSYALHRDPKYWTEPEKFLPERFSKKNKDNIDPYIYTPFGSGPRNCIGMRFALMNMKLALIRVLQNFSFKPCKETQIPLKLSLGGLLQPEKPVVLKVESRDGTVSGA
Chain of Cytochrome P450 2C19 (P33261 whole entry): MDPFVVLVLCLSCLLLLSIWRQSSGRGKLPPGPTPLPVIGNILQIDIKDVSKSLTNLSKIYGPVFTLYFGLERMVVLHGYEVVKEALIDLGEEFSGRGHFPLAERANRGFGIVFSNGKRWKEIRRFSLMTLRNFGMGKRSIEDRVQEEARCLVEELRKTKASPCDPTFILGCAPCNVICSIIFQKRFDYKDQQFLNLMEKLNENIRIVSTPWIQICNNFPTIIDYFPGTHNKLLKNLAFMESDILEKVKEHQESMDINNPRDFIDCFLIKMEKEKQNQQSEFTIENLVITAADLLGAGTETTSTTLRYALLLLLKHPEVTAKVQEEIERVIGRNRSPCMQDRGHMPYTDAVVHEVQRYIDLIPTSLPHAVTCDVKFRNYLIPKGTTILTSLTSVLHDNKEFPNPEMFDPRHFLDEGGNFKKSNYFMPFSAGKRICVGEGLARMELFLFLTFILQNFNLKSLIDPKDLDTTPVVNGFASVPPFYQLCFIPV

Structure (SMILES)	IC50 (B2 bradykinin receptor [2])	IC50 (B2 bradykinin receptor [3])	further results
Cc1ccc2cccc(OCc3c(Cl)ccc(N(C)C(=O)CNC(=O)/C=C/c4ccc(C(F)(F)F)cc4)c3C#N)c2n1	–	–	IC50 (B2 bradykinin receptor [1]): 0.3 nM
Cc1cc(-c2conc2C)c2cccc(OCc3c(Cl)cncc3Cl)c2n1	430 nM	3800 nM	–
Cc1cc(C)c2cccc(OCc3c(Cl)ccc(S(=O)(=O)N4CCC[C@H]4C(=O)CCCNC(=O)c4ccc(C(=N)N)cc4)c3Cl)c2n1	0.67 nM	–	–
Cc1cc(-n2ccnc2C)c2cccc(OCc3c(Cl)cncc3Cl)c2n1	200 nM	1300 nM	–
Cc1cc(-c2ncsc2Cl)c2cccc(OCc3c(C)ccnc3Cn3cccc(C(F)(F)F)c3=O)c2n1	10 nM	1.3 nM	remaining at 1 µM [4]: 34%; IC50 (Cytochrome P450 2C19): 300 nM; IC50 (Cytochrome P450 3A4): 0.3 µM
Cc1cc(-c2csnc2C)c2cccc(OCc3c(Cl)cncc3Cl)c2n1	200 nM	330 nM	–
Cc1cc(-c2cncs2)c2cccc(OCc3c(Cl)cncc3Cl)c2n1	135 nM	420 nM	–
Cc1cc(-c2cscn2)c2cccc(OCc3c(Cl)cncc3Cl)c2n1	80 nM	300 nM	–
Cc1cc(-c2ccnn2C)c2cccc(OCc3c(Cl)cncc3CNC(=O)C(C)C)c2n1	7.8 nM	2.3 nM	–
Cc1cc(-c2ocnc2C)c2cccc(OCc3c(Cl)cncc3Cl)c2n1	6050 nM	> 5000 nM	–
Cc1cc(-c2cc[nH]n2)c2cccc(OCc3c(Cl)cncc3Cl)c2n1	310 nM	350 nM	–
Cc1ccc2cccc(OCc3c(Cl)cncc3Cl)c2n1	5300 nM	–	–
Cc1cc(-c2ccnn2C)c2cccc(OCc3ccncc3Cl)c2n1	517 nM	1600 nM	–
Cc1cc(-c2ccnn2C)c2cccc(OCc3c(Cl)cncc3Sc3nccs3)c2n1	50 nM	29 nM	IC50 [5]: 2300 nM; IC50 (B2 bradykinin receptor [6]): 470 nM
Cc1cc(-c2ccnn2C)c2cccc(OCc3c(Cl)cncc3Sc3nccn3C)c2n1	18 nM	43 nM	–
Cc1cc(-c2ccnn2C)c2cccc(OCc3c(Cl)cncc3COC(=O)N(C)C)c2n1	8.3 nM	12 nM	–
Cc1ccc2cccc(OCc3c(Cl)cccc3Cl)c2n1	–	–	solubility [7]: < 1 µM
Cc1cc(-c2ccnn2C)c2cccc(OCc3c(Cl)cncc3CNS(C)(=O)=O)c2n1	14 nM	110 nM	–
Cc1cc(-c2ccnn2C)c2cccc(OCc3c(Cl)cncc3CCC(=O)N(C)C)c2n1	36 nM	73 nM	–
CC(=O)NCc1cncc(Cl)c1COc1cccc2c(-c3ccnn3C)cc(C)nc12	12 nM	24 nM	–
Cc1cc(-c2scnc2Cl)c2cccc(OCc3c(Cl)cncc3Cl)c2n1	980 nM	2500 nM	–
Cc1cc(-c2ccnn2C)c2cccc(OCc3c(Cl)cncc3OCC(=O)N(C)C)c2n1	6.5 nM	91 nM	–
Cc1cc(-n2ccnc2)c2cccc(OCc3c(Cl)cncc3Cl)c2n1	580 nM	2500 nM	solubility [7]: > 50 µM
Cc1cc(-c2ccnn2C)c2cccc(OCc3c(Cl)cncc3Cn3cccc(C(F)(F)F)c3=O)c2n1	4 nM	1.4 nM	–
Cc1cc(-c2ccnn2C)c2cccc(OCc3c(C)ccnc3CNC(=O)C(C)C)c2n1	5.4 nM	3.8 nM	remaining at 1 µM [4]: 13%; IC50 (Cytochrome P450 2C19): > 5000 nM; IC50 (Cytochrome P450 3A4): 3.1 µM

Structure (SMILES)	IC50 (B2 bradykinin receptor [2])	IC50 (B2 bradykinin receptor [3])	further results
Cc1cc(-c2ccnn2C)c2cccc(OCc3c(Cl)cncc3COc3ccccn3)c2n1	140 nM	260 nM	–
Cc1cc(-c2ccnn2C)c2cccc(OCc3c(C)ccnc3CNC(=O)C3CCCCC3)c2n1	10 nM	1.8 nM	remaining at 1 µM [4]: 17%; IC50 (Cytochrome P450 2C19): 1600 nM; IC50 (Cytochrome P450 3A4): 2.5 µM
Cc1cc(-c2nccs2)c2cccc(OCc3c(Cl)cncc3Cl)c2n1	420 nM	480 nM	–
Cc1cc(-c2ccnn2C)c2cccc(OCc3c(C)ccnc3Cn3cccc(C(F)(F)F)c3=O)c2n1	8.8 nM	0.54 nM	remaining at 1 µM [4]: 45%; IC50 (Cytochrome P450 2C19): > 5000 nM; IC50 (Cytochrome P450 3A4): > 5 µM
Cc1cc(-c2n[nH]cc2C)c2cccc(OCc3c(Cl)cncc3Cl)c2n1	110 nM	390 nM	remaining at 1 µM [4]: 19%
Cc1cc(-c2nscc2C)c2cccc(OCc3c(Cl)cncc3Cl)c2n1	20 nM	70 nM	–
Cc1cc(-c2ccnn2C)c2cccc(OCc3c(Cl)cncc3Cn3ccccc3=O)c2n1	5.1 nM	3.6 nM	–
Cc1cc(-c2cncn2C)c2cccc(OCc3c(Cl)cncc3Cl)c2n1	4400 nM	–	–
Cc1cc(-c2ncc(C)n2C)c2cccc(OCc3c(Cl)cncc3Cl)c2n1	200 nM	3400 nM	–
Cc1cc(-c2nccn2C)c2cccc(OCc3c(Cl)cncc3Cl)c2n1	90 nM	760 nM	–
Cc1cc(-c2ccnn2C)c2cccc(OCc3c(Cl)cncc3CCC(N)=O)c2n1	33 nM	190 nM	–
CC(=O)OCc1cncc(Cl)c1C(=O)c1cccc2c(-c3ccnn3C)cc(C)nc12	6 nM	260 nM	–
Cc1cc(-c2ccnn2C)c2cccc(OCc3c(Cl)cncc3Cl)c2n1	50 nM	180 nM	remaining at 1 µM [4]: 7%
Cc1cc(-n2cccn2)c2cccc(OCc3c(Cl)cncc3Cl)c2n1	32 nM	920 nM	–
Cc1cc(-c2ccnn2C)c2cccc(OCc3c(Cl)cncc3[S+]([O-])CC(=O)N(C)C)c2n1 (configuration not stated)	37 nM	76 nM	–
Cc1cc(-c2ncnn2C)c2cccc(OCc3c(Cl)cncc3Cl)c2n1	68 nM	2400 nM	–
Cc1cc(-c2ncsc2C)c2cccc(OCc3c(Cl)cncc3Cl)c2n1	64 nM	400 nM	–
Cc1cc(-c2ncsc2Cl)c2cccc(OCc3c(Cl)cncc3Cl)c2n1	210 nM	730 nM	remaining at 1 µM [4]: 35%
Cc1cc(-c2nncn2C)c2cccc(OCc3c(Cl)cncc3Cl)c2n1	7100 nM	–	–
Cc1cc(-c2ccnn2C)c2cccc(OCc3c(Cl)cncc3CNC(=O)N(C)C)c2n1	6.6 nM	2.8 nM	–
Cc1cc(-c2[nH]ncc2C)c2cccc(OCc3c(C)ccnc3Cn3cccc(C(F)(F)F)c3=O)c2n1	8.7 nM	1.1 nM	half-life [8]: 67 min; remaining at 1 µM [4]: 21%; bioavailability [9]: > 17%; clearance [10]: 21 mL/min/kg; IC50 (Cytochrome P450 2C19): > 5000 nM; IC50 (Cytochrome P450 3A4): 3.8 µM
Cc1cc(-c2scnc2C)c2cccc(OCc3c(Cl)cncc3Cl)c2n1	110 nM	67 nM	–
Cc1cc(-c2cn[nH]c2C)c2cccc(OCc3c(Cl)cncc3Cl)c2n1	3600 nM	6300 nM	–
Cc1cc(-c2ccnn2C)c2cccc(OCc3c(Cl)cncc3SCC(=O)N(C)C)c2n1	7.5 nM	24 nM	–
Cc1cc(C)c2cccc(OCc3c(Cl)ccc(S(=O)(=O)NC4(C(=O)N5CCN(C(=O)[C@@H](N)CCC[N+](C)(C)C)CC5)CCOCC4)c3Cl)c2n1 [FASITIBANT CHLORIDE]	0.05 nM	–	–
